{"source": "ChEMBL document CHEMBL3272191", "about": "“Aporphines. 14 Dopaminergic and antinociceptive activity of aporphine derivatives. Synthesis of 10-hydroxyaporphines and 10-hydroxy-N-n-propylnoraporphine” (1976)", "key": {"Rattus norvegicus [1]": {"test_system": "Rattus norvegicus", "assay": "Central dopaminergic activity in 6-OH-DA-lesioned specific pathogen-free Sprague-Dawley rat assessed as induction of rotational behavior measured as total time at 5 mg/kg, ip", "assay_type": "functional", "details": "route intraperitoneal", "procedure,_shortened": "(§1)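 Drugs were given ip, mostly to one group of four rats, with an extra group of four in some runs. Doses were 3 days or more apart over several months. Read-outs were total turning time (min), peak activity, overall mean activity and total activity, given as means ± SEM.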"}, "Rattus norvegicus [2]": {"test_system": "Rattus norvegicus", "assay": "Central dopaminergic activity in 6-OH-DA-lesioned specific pathogen-free Sprague-Dawley rat assessed as induction of rotational behavior measured as total time at 1 mg/kg, ip", "assay_type": "functional", "details": "route intraperitoneal", "procedure,_shortened": "as §1"}, "Mus musculus [3]": {"test_system": "Mus musculus", "assay": "Antinociceptive activity in albino CD-1 mouse at 0.1 to 10 mg/kg, ip after 60 mins by tail-flick method", "assay_type": "functional, organism-based", "procedure,_shortened": "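Male albino CD-1 mice (18–24 g) were used in groups of ten. Compounds were suspended in 0.5% methylcellulose and given ip. Light was focused on the ventral tail and set for a 2–4 s baseline flick; mice outside that range were excluded. The control was the mean of two readings 30 min apart. Latencies were read every 30 min for 2 h, with a 10 s cutoff. Read-out was %MPE = [(Tr − Tc)/(10 − Tc)] × 100, taken at time of peak effect.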"}, "Rattus norvegicus [4]": {"test_system": "Rattus norvegicus", "assay": "Central dopaminergic activity in 6-OH-DA-lesioned specific pathogen-free Sprague-Dawley rat assessed as induction of rotational behavior measured as total time at 0.25 mg/kg, ip", "assay_type": "functional", "details": "route intraperitoneal", "procedure,_shortened": "as §1"}, "Rattus norvegicus [5]": {"test_system": "Rattus norvegicus", "assay": "Central dopaminergic activity in 6-OH-DA-lesioned specific pathogen-free Sprague-Dawley rat assessed as induction of rotational behavior measured as total time at 2.5 mg/kg, ip", "assay_type": "functional", "details": "route intraperitoneal", "procedure,_shortened": "as §1"}, "Rattus norvegicus [6]": {"test_system": "Rattus norvegicus", "assay": "Central dopaminergic activity in 6-OH-DA-lesioned specific pathogen-free Sprague-Dawley rat assessed as induction of rotational behavior measured as total time at 0.5 mg/kg, ip", "assay_type": "functional", "details": "route intraperitoneal", "procedure,_shortened": "as §1"}, "Mus musculus [7]": {"test_system": "Mus musculus", "assay": "Antinociceptive activity in naloxone hydrochloride-pretreated albino CD-1 mouse at 0.1 to 10 mg/kg, ip after 60 mins by tail-flick method", "assay_type": "functional, organism-based"}, "Rattus norvegicus [8]": {"test_system": "Rattus norvegicus", "assay": "Central dopaminergic activity in 6-OH-DA-lesioned ip dosed specific pathogen-free Sprague-Dawley rat assessed as induction of rotational behavior", "assay_type": "functional, organism-based", "procedure,_shortened": "as §1"}, "Rattus norvegicus [9]": {"test_system": "Rattus norvegicus", "assay": "Central dopaminergic activity in 6-OH-DA-lesioned specific pathogen-free Sprague-Dawley rat assessed as induction of rotational behavior measured as total time at 15 mg/kg, ip", "assay_type": "functional", "details": "route intraperitoneal", "procedure,_shortened": "(§2)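 Rotational behavior in unilaterally 6-OHDA-lesioned rats, ascending DA pathway. Drug given ip, mostly to one group of four rats, plus a second group of four for some doses. Injections at least 3 days apart over several months. Reported as mean total turning time (min), peak, overall and total activity, means ± SEM.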"}, "Rattus norvegicus [10]": {"test_system": "Rattus norvegicus", "assay": "Central dopaminergic activity in 6-OH-DA-lesioned specific pathogen-free Sprague-Dawley rat assessed as induction of rotational behavior measured as total time at 25 mg/kg, ip", "assay_type": "functional", "details": "route intraperitoneal", "procedure,_shortened": "as §2"}, "Mus musculus [11]": {"test_system": "Mus musculus", "assay": "Antinociceptive activity in albino CD-1 mouse at 1 to 10 mg/kg, ip up to 2 hrs by tail-flick method", "assay_type": "functional, organism-based", "procedure,_shortened": "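Male albino CD-1 mice (18–24 g), ten per group, dosed ip as suspension in 0.5% methylcellulose. Radiant light on ventral tail, adjusted for baseline 2–4 sec; animals outside excluded. Two control latencies 30 min apart averaged; post-dose latencies every 30 min over 2 hr, 10-sec cutoff. %MPE = [(Tr − Tc)/(10 − Tc)] × 100, read at peak-effect time.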"}, "Rattus norvegicus [12]": {"test_system": "Rattus norvegicus", "assay": "Central dopaminergic activity in 6-OH-DA-lesioned specific pathogen-free Sprague-Dawley rat assessed as induction of rotational behavior measured as total time at 0.05 mg/kg, ip", "assay_type": "functional", "details": "route intraperitoneal", "procedure,_shortened": "as §1"}, "Rattus norvegicus [13]": {"test_system": "Rattus norvegicus", "assay": "Central dopaminergic activity in 6-OH-DA-lesioned specific pathogen-free Sprague-Dawley rat assessed as induction of rotational behavior measured as total time at 0.1 mg/kg, ip", "assay_type": "functional", "details": "route intraperitoneal", "procedure,_shortened": "as §1"}, "Rattus norvegicus [14]": {"test_system": "Rattus norvegicus", "assay": "Central dopaminergic activity in 6-OH-DA-lesioned specific pathogen-free Sprague-Dawley rat assessed as induction of rotational behavior measured as total time at 0.01 mg/kg, ip", "assay_type": "functional", "details": "route intraperitoneal", "procedure,_shortened": "as §1"}, "Rattus norvegicus [15]": {"test_system": "Rattus norvegicus", "assay": "Central dopaminergic activity in 6-OH-DA-lesioned specific pathogen-free Sprague-Dawley rat assessed as induction of rotational behavior measured as total time at 2 mg/kg, ip", "assay_type": "functional", "details": "route intraperitoneal", "procedure,_shortened": "as §1"}, "Rattus norvegicus [16]": {"test_system": "Rattus norvegicus", "assay": "Central dopaminergic activity in 6-OH-DA-lesioned specific pathogen-free Sprague-Dawley rat assessed as induction of rotational behavior measured as total time at 0.025 mg/kg, ip", "assay_type": "functional", "details": "route intraperitoneal", "procedure,_shortened": "as §1"}, "Mus musculus [17]": {"test_system": "Mus musculus", "assay": "Antinociceptive activity in naloxone hydrochloride-pretreated albino CD-1 mouse at 0.1 to 10 mg/kg, ip after 10 mins by tail-flick method", "assay_type": "functional, organism-based"}, "Rattus norvegicus [18]": {"test_system": "Rattus norvegicus", "assay": "Central dopaminergic activity in 6-OH-DA-lesioned specific pathogen-free Sprague-Dawley rat assessed as induction of rotational behavior measured as total time at 0.005 mg/kg, ip", "assay_type": "functional", "details": "route intraperitoneal", "procedure,_shortened": "as §1"}, "Mus musculus [19]": {"test_system": "Mus musculus", "assay": "Antinociceptive activity in albino CD-1 mouse at 0.1 to 10 mg/kg, ip after 10 mins by tail-flick method", "assay_type": "functional, organism-based"}}, "note": "The source made the active and inactive calls.", "data": [{"smiles": "COc1ccc2c(c1O)-c1cccc3c1[C@@H](C2)N(C)CC3", "note": "[APOCIDEINE]", "values": [{"measurement": "Time", "setting": "Rattus norvegicus [1]", "value": 200, "unit": "min"}, {"measurement": "Time", "setting": "Rattus norvegicus [2]", "value": 40, "unit": "min"}]}, {"smiles": "CCCN1CCc2cccc3c2C1Cc1ccc(O)cc1-3", "note": "(racemic)", "values": [{"measurement": "Activity", "setting": "Mus musculus [3]", "value": "Active"}, {"measurement": "Time", "setting": "Rattus norvegicus [4]", "value": 0, "unit": "min"}, {"measurement": "Time", "setting": "Rattus norvegicus [5]", "value": 174, "unit": "min"}, {"measurement": "Time", "setting": "Rattus norvegicus [6]", "value": 105, "unit": "min"}, {"measurement": "Activity", "setting": "Mus musculus [7]", "value": "Active"}, {"measurement": "Time", "setting": "Rattus norvegicus [2]", "value": 177, "unit": "min"}, {"measurement": "Activity", "setting": "Rattus norvegicus [8]", "value": "Active"}]}, {"smiles": "N[C@@H](Cc1ccc(O)c(O)c1)C(=O)O", "note": "[LEVODOPA]", "values": [{"measurement": "Time", "setting": "Rattus norvegicus [9]", "value": 90, "unit": "min"}, {"measurement": "Time", "setting": "Rattus norvegicus [1]", "value": 35, "unit": "min"}, {"measurement": "Time", "setting": "Rattus norvegicus [10]", "value": 127, "unit": "min"}, {"measurement": "Activity", "setting": "Mus musculus [11]", "value": "inactive"}]}, {"smiles": "CCCN1CCc2cccc3c2C1Cc1cccc(O)c1-3", "note": "(racemic)", "values": [{"measurement": "Time", "setting": "Rattus norvegicus [4]", "value": 580, "unit": "min"}, {"measurement": "Time", "setting": "Rattus norvegicus [12]", "value": 195, "unit": "min"}, {"measurement": "Time", "setting": "Rattus norvegicus [13]", "value": 200, "unit": "min"}, {"measurement": "Time", "setting": "Rattus norvegicus [2]", "value": 725, "unit": "min"}, {"measurement": "Time", "setting": "Rattus norvegicus [14]", "value": 0, "unit": "min"}, {"measurement": "Activity", "setting": "Rattus norvegicus [8]", "value": "Active"}]}, {"smiles": "CN1CCc2cccc3c2[C@H]1Cc1ccc(O)c(O)c1-3", "note": "[APOMORPHINE]", "values": [{"measurement": "Time", "setting": "Rattus norvegicus [15]", "value": 238, "unit": "min"}, {"measurement": "Activity", "setting": "Mus musculus [3]", "value": "inactive"}, {"measurement": "Time", "setting": "Rattus norvegicus [12]", "value": 63, "unit": "min"}, {"measurement": "Time", "setting": "Rattus norvegicus [6]", "value": 144, "unit": "min"}, {"measurement": "Activity", "setting": "Mus musculus [7]", "value": "Active"}, {"measurement": "Time", "setting": "Rattus norvegicus [2]", "value": 153, "unit": "min"}, {"measurement": "Time", "setting": "Rattus norvegicus [14]", "value": 33, "unit": "min"}, {"measurement": "Time", "setting": "Rattus norvegicus [16]", "value": 55, "unit": "min"}, {"measurement": "Activity", "setting": "Rattus norvegicus [8]", "value": "Active"}]}, {"smiles": "CN1CC[C@]23c4c5ccc(O)c4O[C@H]2[C@@H](O)C=C[C@H]3[C@H]1C5", "values": [{"measurement": "Activity", "setting": "Mus musculus [3]", "value": "Active"}, {"measurement": "Activity", "setting": "Mus musculus [7]", "value": "inactive"}]}, {"smiles": "CCCN1CCc2cccc3c2[C@H]1Cc1ccc(O)c(O)c1-3", "note": "(racemic) [R-N-PROPYLNORAPOMORPHINE]", "values": [{"measurement": "Time", "setting": "Rattus norvegicus [12]", "value": 305, "unit": "min"}, {"measurement": "Time", "setting": "Rattus norvegicus [13]", "value": 360, "unit": "min"}, {"measurement": "Activity", "setting": "Mus musculus [17]", "value": "Active"}, {"measurement": "Time", "setting": "Rattus norvegicus [18]", "value": 205, "unit": "min"}, {"measurement": "Time", "setting": "Rattus norvegicus [14]", "value": 200, "unit": "min"}, {"measurement": "Time", "setting": "Rattus norvegicus [16]", "value": 185, "unit": "min"}, {"measurement": "Activity", "setting": "Mus musculus [19]", "value": "Active"}, {"measurement": "Activity", "setting": "Rattus norvegicus [8]", "value": "Active"}]}]}
